Assay results reported in ChEMBL document CHEMBL1135506, “Correlations between cytotoxicity and topography of some 2-arylidenebenzocycloalkanones determined by X-ray crystallography” (J Med Chem, 2002).

What was measured:
P388 = assay: Inhibitory activity against Murine P388 cells; type: functional, cell-based; conditions: Mus musculus
L1210 [1] = assay: Inhibitory activity against L1210 leukemia cells; type: functional, cell-based; conditions: Mus musculus
How it was run: (§1)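 Murine L1210 lymphoid leukemia cells, human Molt 4/C8 T-lymphocytes and human CEM T-lymphocytes were tested up to a maximum concentration of 500 µM, and the read-out was IC50 (µM).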

[2] = Inhibitory concentration against proliferation of human Molt 4/C8 cells; type: functional, cell-based; conditions: Molt4/C8; how it was run: as §1
CCRF-CEM = assay: Inhibitory concentration against CEM T-lymphocytes; type: functional, cell-based; conditions: Homo sapiens; how it was run: as §1
[3] = Partition coefficient (logP); type: physicochemical; conditions: octanol/water
L1210 [4] = assay: Effect on protein biosyntheses in leukemia L1210 cells; type: functional, cell-based; conditions: Mus musculus
How it was run: (§2)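 L1210 cells, ~2 × 10⁵ per well, were exposed to a range of concentrations together with 0.25 µCi of [methyl-³H]deoxythymidine (DNA), [5-³H]uridine (RNA) or [3,4-³H]leucine (protein). They were incubated 20 h at 37 °C. Radioactivity in the trichloroacetic acid-insoluble fraction was then counted by liquid scintillation.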

L1210 [5] = assay: Effect on proliferation of leukemia L1210 cells; type: functional, cell-based; conditions: Mus musculus; how it was run: as §1
L1210 [6] = assay: Effect on DNA biosyntheses in leukemia L1210 cells; type: functional, cell-based; conditions: Mus musculus; how it was run: as §2
L1210 [7] = assay: Effect on RNA biosyntheses in leukemia L1210 cells; type: functional, cell-based; conditions: Mus musculus; how it was run: as §2

## O=C1/C(=C/c2ccccc2[N+](=O)[O-])CCc2ccccc21
P388
  IC50: 12.6 µM
L1210 [1]
  IC50: 10.8 µM
[2]
  IC50: 8.12 µM
CCRF-CEM
  IC50: 7.22 µM

## O=C1/C(=C/c2ccccc2Br)Cc2ccccc21
P388
  IC50: > 50 µM
L1210 [1]
  IC50: 64.2 µM
[2]
  IC50: 95.4 µM
CCRF-CEM
  IC50: 46.8 µM

## O=C1/C(=C/c2ccc(Cl)c(Cl)c2)CCc2ccccc21
P388
  IC50: 13.1 µM
L1210 [1]
  IC50: 210 µM
[2]
  IC50: 28.6 µM
CCRF-CEM
  IC50: 9.77 µM

## COc1ccc(/C=C2\CCc3ccccc3C2=O)c(OC)c1
P388
  IC50: 2.61 µM
L1210 [1]
  IC50: 7.98 µM
[2]
  IC50: 1.69 µM
CCRF-CEM
  IC50: 1.88 µM

## O=C1/C(=C/c2ccc(Cl)cc2Cl)CCc2ccccc21
P388
  IC50: 17.2 µM
L1210 [1]
  IC50: 34.4 µM
[2]
  IC50: 28.4 µM
CCRF-CEM
  IC50: 8.73 µM

## O=C1/C(=C/c2ccccc2F)CCc2ccccc21
P388
  IC50: 21.8 µM
L1210 [1]
  IC50: 22.8 µM
[2]
  IC50: 36 µM
CCRF-CEM
  IC50: 20.8 µM

## Cc1ccccc1/C=C1\CCCc2ccccc2C1=O
P388
  IC50: 15.2 µM
L1210 [1]
  IC50: 61.2 µM
[3]
  logP: 4.92
[2]
  IC50: 36.2 µM
CCRF-CEM
  IC50: 43.2 µM

## COc1ccccc1/C=C/C(=O)c1ccccc1
P388
  IC50: 15.9 µM
L1210 [1]
  IC50: 64.4 µM
[2]
  IC50: 8.45 µM
CCRF-CEM
  IC50: 8.56 µM

## O=C1/C(=C/c2ccccc2Cl)CCCc2ccccc21
P388
  IC50: 12.7 µM
L1210 [1]
  IC50: 42.3 µM
[3]
  logP: 5.04
[2]
  IC50: 37.1 µM
CCRF-CEM
  IC50: 18.4 µM

## COc1ccccc1/C=C1\Cc2ccccc2C1=O
L1210 [4]
  IC50: 167 µM
L1210 [5]
  IC50: 170 µM
L1210 [6]
  IC50: 407 µM
P388
  IC50: 28.4 µM
L1210 [1]
  IC50: 170 µM
[2]
  IC50: 308 µM
CCRF-CEM
  IC50: 58.2 µM
L1210 [7]
  IC50: 292 µM

## Cc1ccccc1/C=C1\CCc2ccccc2C1=O
P388
  IC50: 17.7 µM
L1210 [1]
  IC50: 50.2 µM
[2]
  IC50: 41.4 µM
CCRF-CEM
  IC50: 43.2 µM

## COc1ccc(/C=C2\CCCc3ccccc3C2=O)cc1OC
P388
  IC50: 8.19 µM
L1210 [1]
  IC50: > 100 µM
[3]
  logP: 4.13
[2]
  IC50: > 20 µM
CCRF-CEM
  IC50: 28 µM

## O=C1/C(=C/c2ccccc2Br)CCCc2ccccc21
P388
  IC50: 19.8 µM
L1210 [1]
  IC50: 37 µM
[3]
  logP: 5.04
[2]
  IC50: 38.4 µM
CCRF-CEM
  IC50: 32.1 µM

## COc1cccc(/C=C2\Cc3ccccc3C2=O)c1OC
P388
  IC50: 28.7 µM
L1210 [1]
  IC50: 214 µM
[2]
  IC50: 53 µM
CCRF-CEM
  IC50: 37.6 µM

## COc1cccc(/C=C2\CCc3ccccc3C2=O)c1OC
P388
  IC50: 12.3 µM
L1210 [1]
  IC50: 38.2 µM
[2]
  IC50: 41.3 µM
CCRF-CEM
  IC50: 28.7 µM

## O=C1/C(=C/c2ccc(Cl)cc2Cl)Cc2ccccc21
P388
  IC50: > 50 µM
L1210 [1]
  IC50: > 500 µM
[2]
  IC50: > 500 µM
CCRF-CEM
  IC50: > 500 µM

## O=C(/C=C/c1ccc([N+](=O)[O-])cc1)c1ccccc1
P388
  IC50: 7.58 µM
L1210 [1]
  IC50: 59.1 µM
[2]
  IC50: 8.32 µM
CCRF-CEM
  IC50: 13.8 µM

## O=C(/C=C/c1cccc([N+](=O)[O-])c1)c1ccccc1
P388
  IC50: 15.3 µM
L1210 [1]
  IC50: 82.9 µM
[2]
  IC50: 8.53 µM
CCRF-CEM
  IC50: 8.9 µM

## COc1ccccc1/C=C1\CCCc2ccccc2C1=O
P388
  IC50: 18 µM
L1210 [1]
  IC50: 46.1 µM
[3]
  logP: 4.69
[2]
  IC50: 37.1 µM
CCRF-CEM
  IC50: 28.9 µM

## COc1cc(/C=C2\Cc3ccccc3C2=O)cc(OC)c1OC
P388
  IC50: > 50 µM
L1210 [1]
  IC50: > 500 µM
[2]
  IC50: > 500 µM
CCRF-CEM
  IC50: > 500 µM

## COc1cc(/C=C2\CCCc3ccccc3C2=O)cc(OC)c1OC
P388
  IC50: 8.68 µM
L1210 [1]
  IC50: 35.8 µM
[3]
  logP: 4.29
[2]
  IC50: 23.1 µM
CCRF-CEM
  IC50: 11.7 µM

## O=C1/C(=C/c2ccccc2Cl)Cc2ccccc21
P388
  IC50: 26.5 µM
L1210 [1]
  IC50: 152 µM
[2]
  IC50: 128 µM
CCRF-CEM
  IC50: 57 µM

## COc1ccc(/C=C2\Cc3ccccc3C2=O)cc1OC
P388
  IC50: 23.9 µM
L1210 [1]
  IC50: 264 µM
[2]
  IC50: 468 µM
CCRF-CEM
  IC50: 286 µM

## O=C1/C(=C/c2ccc(Cl)cc2Cl)CCCc2ccccc21
P388
  IC50: 14 µM
L1210 [1]
  IC50: > 500 µM
[3]
  logP: 5.65
[2]
  IC50: > 500 µM
CCRF-CEM
  IC50: 407 µM

## O=C1/C(=C/c2ccccc2F)Cc2ccccc21
P388
  IC50: 31.7 µM
L1210 [1]
  IC50: 150 µM
[2]
  IC50: 54.2 µM
CCRF-CEM
  IC50: 47.1 µM

## Cc1ccccc1/C=C1\Cc2ccccc2C1=O
P388
  IC50: 23.9 µM
L1210 [1]
  IC50: 208 µM
[2]
  IC50: 154 µM
CCRF-CEM
  IC50: 56.5 µM

## COc1cccc(/C=C/C(=O)c2ccccc2)c1
P388
  IC50: 9.75 µM
L1210 [1]
  IC50: 45.1 µM
[2]
  IC50: 7.94 µM
CCRF-CEM
  IC50: 8.55 µM

## O=C1/C(=C/c2ccccc2F)CCCc2ccccc21
P388
  IC50: 13.2 µM
L1210 [1]
  IC50: 60.4 µM
[3]
  logP: 4.55
[2]
  IC50: 42.1 µM
CCRF-CEM
  IC50: 28.2 µM

## O=C1/C(=C/c2ccccc2Br)CCc2ccccc21
P388
  IC50: 19.7 µM
L1210 [1]
  IC50: 33.4 µM
[2]
  IC50: 36.8 µM
CCRF-CEM
  IC50: 25.4 µM

## COc1ccc(/C=C2\CCc3ccccc3C2=O)cc1OC
P388
  IC50: 5.69 µM
L1210 [1]
  IC50: 42 µM
[2]
  IC50: 11.6 µM
CCRF-CEM
  IC50: 8.56 µM

## COc1cccc(/C=C2\CCCc3ccccc3C2=O)c1OC
P388
  IC50: 8.58 µM
L1210 [1]
  IC50: > 500 µM
[3]
  logP: 4.54
[2]
  IC50: > 500 µM
CCRF-CEM
  IC50: 142 µM

## O=C1/C(=C/c2ccc(Cl)c(Cl)c2)CCCc2ccccc21
P388
  IC50: 12.2 µM
L1210 [1]
  IC50: 45.7 µM
[3]
  logP: 5.71
[2]
  IC50: 18.2 µM
CCRF-CEM
  IC50: 11.8 µM

## O=C1/C(=C/c2ccccc2[N+](=O)[O-])CCCc2ccccc21
P388
  IC50: 36.5 µM
L1210 [1]
  IC50: 47 µM
[3]
  logP: 4.07
[2]
  IC50: 40 µM
CCRF-CEM
  IC50: 16.2 µM

## O=C1/C(=C/c2ccccc2Cl)CCc2ccccc21
P388
  IC50: 17.5 µM
L1210 [1]
  IC50: 30 µM
[2]
  IC50: 29.6 µM
CCRF-CEM
  IC50: 8.8 µM

## COc1cc(/C=C2\CCc3ccccc3C2=O)cc(OC)c1OC
P388
  IC50: 6.72 µM
L1210 [1]
  IC50: 31.2 µM
[2]
  IC50: 8.28 µM
CCRF-CEM
  IC50: 7.04 µM

## COc1ccc(/C=C2\Cc3ccccc3C2=O)c(OC)c1
P388
  IC50: 13 µM
L1210 [1]
  IC50: 14 µM
[2]
  IC50: 48.5 µM
CCRF-CEM
  IC50: 87.1 µM

## O=C1/C(=C/c2ccccc2[N+](=O)[O-])Cc2ccccc21
L1210 [4]
  IC50: 17.2 µM
L1210 [5]
  IC50: 7.61 µM
L1210 [6]
  IC50: 14.7 µM
P388
  IC50: 0.74 µM
L1210 [1]
  IC50: 7.61 µM
[2]
  IC50: 2.54 µM
CCRF-CEM
  IC50: 3.53 µM
L1210 [7]
  IC50: 11.7 µM

## O=C(/C=C/c1ccccc1[N+](=O)[O-])c1ccccc1
P388
  IC50: 3.74 µM
L1210 [1]
  IC50: 30.4 µM
[2]
  IC50: 8.38 µM
CCRF-CEM
  IC50: 8.6 µM

## O=C1/C(=C/c2ccc(Cl)c(Cl)c2)Cc2ccccc21
P388
  IC50: 25 µM
L1210 [1]
  IC50: > 500 µM
[2]
  IC50: > 500 µM
CCRF-CEM
  IC50: 397 µM

## COc1ccccc1/C=C1\CCc2ccccc2C1=O
P388
  IC50: 17.5 µM
L1210 [1]
  IC50: 40.5 µM
[2]
  IC50: 31.3 µM
CCRF-CEM
  IC50: 12.6 µM

## COc1ccc(/C=C2\CCCc3ccccc3C2=O)c(OC)c1
P388
  IC50: 7.82 µM
L1210 [1]
  IC50: 12.4 µM
[3]
  logP: 5.01
[2]
  IC50: 71.4 µM
CCRF-CEM
  IC50: 48.4 µM

## N[C@@H](Cc1ccc(N(CCCl)CCCl)cc1)C(=O)O
L1210 [6]
  IC50: > 100 µM
L1210 [7]
  IC50: > 100 µM

## COc1ccc(/C=C/C(=O)c2ccccc2)cc1 [4-METHOXY CHALCONE]
P388
  IC50: 10.6 µM
L1210 [1]
  IC50: 50.4 µM
[2]
  IC50: 30 µM
CCRF-CEM
  IC50: 33.5 µM
